{"data": "Assay results collected from several papers", "target": "Casein kinase I isoform gamma-1 (CSNK1G1, Homo sapiens, UniProt Q9HCP0)", "note": "Compare with care: the assays were run in different laboratories."}
{"Structure (SMILES)": "N[C@@H]1CCN(c2nccc(-c3cnn4ncccc34)n2)C1", "test": "binding", "setting": "1 µM", "remaining binding [%]": 100}
{"Structure (SMILES)": "O=C(NS(=O)(=O)c1ccc(NCC2CCOCC2)c([N+](=O)[O-])c1)c1ccc(N2CCN(Cc3ccc(C(F)(F)F)cc3-c3ccc(Cl)cc3)CC2)cc1Oc1cnc2[nH]ccc2c1", "test": "cell-free assay, competition with immobilised ligand", "setting": "1 µM", "remaining binding [%]": 95}
{"Structure (SMILES)": "O=C(c1ccc(Nc2nccc(-c3cc4ccccc4s3)n2)cc1)N1CCC(N2CCCC2)CC1", "test": "binding, competition with immobilised ligand", "setting": "1 µM", "remaining binding [%]": 88}
{"Structure (SMILES)": "O=C(NCC1CCOCC1)c1n[nH]cc1NC(=O)c1c(F)cccc1F", "test": "binding, competition with immobilised ligand", "setting": "1 µM", "remaining binding [%]": 78}
{"Structure (SMILES)": "CNC(=O)[C@@H]1CC[C@@H](n2c(-c3ccc4cnccc4c3)nc3ccc(C(=O)NCc4cccc(C(N)=O)c4)cc32)C1", "test": "binding, competition with immobilised ligand", "setting": "1 µM", "remaining binding [%]": 100}
{"Structure (SMILES)": "C[C@@H]1CN(c2cc(-c3n[nH]c4ccc(OC5(C)CC5)cc34)ncn2)C[C@H](C)O1", "test": "cell-free assay, competition with immobilised ligand", "setting": "0.1 µM", "remaining binding [%]": 100}
{"Structure (SMILES)": "CC1CCCN1c1nccc(-c2cnn3ncccc23)n1 (stereo not shown)", "test": "binding", "setting": "1 µM", "remaining binding [%]": 100}
{"Structure (SMILES)": "CN(C)c1ncnc(-c2ccc3nc(Nc4cc(CN5CCN(C(=O)CC(F)(F)F)CC5)ccn4)[nH]c3c2)c1Cl", "test": "cell-free assay, competition with immobilised ligand", "setting": "1 µM", "remaining binding [%]": 76}
{"Structure (SMILES)": "CCN1CCN(Cc2ccc(C(=O)Nc3ccc(C)c(Oc4ccc5c(c4)CC(=O)N5)c3)cc2C(F)(F)F)CC1", "test": "binding, competition with immobilised ligand", "setting": "1 µM", "remaining binding [%]": 100}
{"Structure (SMILES)": "Cc1cnn2ncc(-c3ccnc(N(C)C)n3)c2c1", "test": "binding", "setting": "1 µM", "remaining binding [%]": 73}
{"Structure (SMILES)": "CCCCN(CCCC)C(=O)CN1C[C@H](c2cc(OC)c3c(c2)OCO3)[C@@H](C(=O)O)[C@@H]1CC(C)(C)CCC", "test": "cell-free assay, competition with immobilised ligand", "setting": "1 µM", "remaining binding [%]": 100}
{"Structure (SMILES)": "COc1ncc2cc3ccccc3nc2c1C#N", "test": "cell-free assay, competition with immobilised ligand", "setting": "5 µM", "remaining binding [%]": 100}
{"Structure (SMILES)": "CN(CCCC(F)(F)F)c1nccc(-c2cnn3ncccc23)n1", "test": "binding", "setting": "1 µM", "remaining binding [%]": 100}
{"Structure (SMILES)": "COc1cnc(Nc2cccc(S(N)(=O)=O)c2)nc1N1CCN(c2ccccc2)CC1", "test": "binding, competition with immobilised ligand", "setting": "1 µM", "remaining binding [%]": 100}
{"Structure (SMILES)": "C[C@H]1CCN(c2nccc(-c3cnn4ncccc34)n2)C1", "test": "binding", "setting": "1 µM", "remaining binding [%]": 85}
{"Structure (SMILES)": "COc1cccc(CNC(=O)c2nc3scc(COCc4ccc(C(=O)O)cc4)c3c(=O)[nH]2)c1", "test": "cell-free assay, competition with immobilised ligand", "setting": "1 µM", "remaining binding [%]": 100}
{"Structure (SMILES)": "O=C(c1ccc(Nc2ncc(Cl)c(-c3cc4ccccc4s3)n2)cc1)N1CCC(N2CCCC2)CC1", "test": "binding, competition with immobilised ligand", "setting": "1 µM", "remaining binding [%]": 80}
{"Structure (SMILES)": "CCC(=O)N[C@H]1CC[C@@H](C(=O)N(C)c2ccc(-c3nc4ccccc4o3)cc2)C1", "test": "cell-free assay, competition with immobilised ligand", "setting": "1 µM", "remaining binding [%]": 90}
{"Structure (SMILES)": "CN(C)c1ncc(F)c(-c2cnn3ncccc23)n1", "test": "binding", "setting": "1 µM", "remaining binding [%]": 74}
